Compounds with a hit are over-represented: about 1% of the library has one in this group of screens.
Fam108B counter – mouse Fam108B serine hydrolase inhibitors, primary screen, counter-screen for RBBP9 inhibitor project, biochemical, fluorescence polarization. recombinant Fam108B, FP-Rh probe fluorescence polarization. inhibition, % at 9.51 µM. 300,000 compounds, 0.33% hits. AID 1947, 2009;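 active = inhibition above the screen mean inhibition plus 3 SD, computed separately per campaign, cut at about 18% in these data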;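 also: inhibitors lower polarization as less probe binds the enzyme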
LYPLA1 inh – LYPLA1 inhibitors, primary screen, counter-screen for PME1 inhibitor project, biochemical, fluorescence polarization, FP-Rh probe ABPP. Acyl-protein thioesterase 1 (Homo sapiens), O75608. recombinant LYPLA1. inhibition, % at 5.9 µM. 320,000 compounds, 0.16% hits;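 active = inhibition above the mean of all tested compounds plus 3 SD, set per campaign, cut at about 14% in these data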;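 also: inhibitors block serine hydrolase probe labeling of LYPLA1 so polarization falls; 0% = enzyme with DMSO and 100% = wells lacking LYPLA1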
proCasp7 act – procaspase-7 activators, primary screen, counter-screen for procaspase-3 activator project, biochemical, absorbance, HTS, human; activation, % at 8.5 µM; Caspase-7 (Homo sapiens), P55210; recombinant procaspase-7, Ac-DEVD-pNA absorbance 405 nm; D23A/D198A/D206A triple mutant, cannot self-cleave; scale: DMSO 0, 5 µM enzyme 100; 330,000 compounds, 0.093% hits;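 active = percent activation above the screen-wide mean plus 3 SD, cut at about 25% in these data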
Target sequence (P55210 whole entry D23A/D198A/D206A): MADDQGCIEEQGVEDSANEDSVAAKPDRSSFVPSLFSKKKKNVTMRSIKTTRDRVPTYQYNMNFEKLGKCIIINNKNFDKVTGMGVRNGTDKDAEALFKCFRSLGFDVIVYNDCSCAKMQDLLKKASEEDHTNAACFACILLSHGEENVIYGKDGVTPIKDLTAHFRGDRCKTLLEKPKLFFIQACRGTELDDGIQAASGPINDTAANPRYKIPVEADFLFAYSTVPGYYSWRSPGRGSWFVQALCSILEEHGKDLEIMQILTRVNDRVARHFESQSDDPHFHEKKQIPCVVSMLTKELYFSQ
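Assay system: Uncleavable procaspase-7 mutant enzyme | Input: 2 µM procaspase-7 mutant as dispensed | Timing: 1 h compound preincubation, 2 h substrate cleavage, 25 °C | Repeats: One well per compound | Control set: DMSO wells as 0%, DMSO with 5 µM added PC-7 as 100% | Technique: Epi-absorbance of released pNA at 405 nm, two timepoints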
PME-1 primary – PME-1 inhibitors via competitive probe labeling, primary screen, biochemical, fluorescence polarization, FP-Rh probe, HTS. AID 2130, 2009. recombinant PME-1. inhibition, % at 5.9 µM. 320,000 compounds, 0.53% hits;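 active = inhibition above the campaign mean of all compounds plus 3 SD, cut at about 26% in these data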;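 also: competitive labeling of PME-1 active site by serine hydrolase directed probe; 0% = PME-1 with DMSO and 100% = wells lacking PME-1 enzyme; inhibitors block probe labeling so polarization falls and inhibition rises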
LYPLA2 inh – LYPLA2 inhibitors, primary screen, counter-screen for PME1 inhibitor project, biochemical, fluorescence polarization, FP-Rh probe ABPP. AID 2177, 2009. inhibition, % at 5.9 µM. Acyl-protein thioesterase 2 (Homo sapiens), O95372. recombinant LYPLA2. 320,000 compounds, 0.38% hits;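 active = inhibition above the screen-wide mean plus 3 SD, limit set per campaign, cut at about 26% in these data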;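 also: 0% = LYPLA2 with DMSO and 100% = wells lacking LYPLA2 enzyme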
proCasp3 act – activators of human procaspase-3 D3A mutant, primary screen, biochemical, absorbance, PC-3 D3A mutant, single concentration; Caspase-3 (Homo sapiens), P42574; recombinant procaspase-3 D3A, Ac-DEVD-pNA absorbance 405 nm; activation, % at 8.5 µM; 330,000 compounds, 0.11% hits; AID 463141, 2010;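 active = activation above the mean of all tested compounds plus 3 SD, cut at about 21% in these data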;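 also: 0% = DMSO alone and 100% = DMSO wells spiked with extra 5 µM PC-3 D3A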
Target sequence (P42574 whole entry D9A/D28A/D175A): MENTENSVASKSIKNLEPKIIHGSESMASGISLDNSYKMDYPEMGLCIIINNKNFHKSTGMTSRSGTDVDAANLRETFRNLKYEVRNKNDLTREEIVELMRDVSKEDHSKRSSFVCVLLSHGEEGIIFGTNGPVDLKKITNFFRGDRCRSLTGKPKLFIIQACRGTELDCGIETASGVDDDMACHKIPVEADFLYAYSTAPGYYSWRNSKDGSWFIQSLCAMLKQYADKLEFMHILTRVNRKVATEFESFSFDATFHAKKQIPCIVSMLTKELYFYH
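Test system: Procaspase-3 D3A mutant; medium: Zinc-free HEPES/NaCl buffer with 0.01% Triton X-100 at pH 7.4; reagent: DEVD-pNA substrate; doses: one concentration, 8.5 µM nominal, 0.8% DMSO; times: 1 h preincubation plus 2 h reaction at 25 °C; signal: Epi-absorbance at 405 nm of released p-nitroaniline, 0 and 120 min; replicates: singlicate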
Starred values were filed as active, the others as inactive; · = no result given.

SMILES	Fam108B counter	LYPLA1 inh	proCasp7 act	PME-1 primary	LYPLA2 inh	proCasp3 act
N#CC1(C#N)C(c2ccccc2)OC23CCCCC2C1(C#N)C(=N)O3 (stereo not given)	16.5	9.2	-2.0	8.6	4.3	-10.1
COC(=O)c1cccc(C#CC(NP(=O)(c2ccccc2)c2ccccc2)c2ccccc2)c1 (stereo not given)	-1.4	-6.7	-5.7	31.4*	-5.0	10.5
CCn1cc(C(=O)NCCCN2CCC(C)CC2)c(=O)c2cc(S(=O)(=O)N(C)C3CCCCC3)ccc21	-3.3	5.1	-3.4	38.0*	2.0	17.4
O=C1c2ccccc2NC(c2cccc([N+](=O)[O-])c2)N1O (stereo not given)	1.5	-7.8	-3.8	-5.2	-10.8	-8.8
Cc1nc(SCC2(C)CC2(Cl)Cl)n[nH]1 (stereo not given)	4.4	-0.9	4.3	2.0	-1.4	-1.2
O=C(NCc1ccccc1)C1CCN(S(=O)(=O)c2ccc(Cl)cc2)CC1	-3.5	-1.7	-4.4	44.5*	3.0	-0.2
COC(=O)c1ccc(Sc2ccccc2NS(=O)(=O)c2ccc(C)cc2)nc1	-3.3	7.4	1.5	28.9*	6.0	1.5
O=[N+]([O-])c1ccc(N2CCN(C(=S)NCc3ccc(Cl)cc3)CC2)cc1	-7.1	-2.6	-16.3	-18.3	27.6*	-1.6
CC1CCN(CCCNC(=O)c2ccc3c(=O)n(CCc4ccccc4)c(=O)[nH]c3c2)CC1	-3.0	-4.7	1.2	0.6	-5.1	11.7
Nc1cccc2nc3ccccc3cc12	-2.8	-1.7	-6.3	-32.3	-4.3	-11.9
COc1cc2nc(NC(=O)c3ccc(F)cc3Cl)sc(=O)c2cc1OC	0.5	-0.1	-10.0	-2.4	7.6	-6.9
Cc1nc(NC(=O)c2ccccc2)sc1-c1csc(Nc2cccc(F)c2)n1	10.2	-19.1	-11.0	5.0	-26.5	-11.6
CCOc1ccc(NC(=O)Nc2ccc3c(c2)N(C)C(=O)CS3)cc1	-1.1	-5.0	8.3	32.7*	-4.0	2.2
COc1cccc(C(=O)Oc2ccc(/C=N/Nc3ccc(C(=O)O)cc3)cc2OC)c1	14.1	-1.0	-12.8	31.7*	10.4	-14.2
O=C(Nc1ccc([N+](=O)[O-])cc1)Nc1ccc2[nH]c(=O)[nH]c2c1	1.8	-3.4	2.3	29.6*	-10.2	3.9
Cc1cccc(C)c1NC(=O)CN1CCN(C(=O)CNC(=O)c2ccc(N3CCCC3=O)cc2)CC1	·	-1.8	-9.1	-4.1	1.1	7.0
O=C(NCCCN1CCOCC1)c1ccc(Cl)cc1Cl	0.6	-1.3	6.3	-3.9	-7.0	-7.5
O=C(CN1CCCc2ccccc21)Nc1cc(S(=O)(=O)N2CCCC2)ccc1Cl	·	-0.7	2.4	72.9*	-1.4	-2.9
CN(C)c1ccc(NC(=O)Nc2cccc(Cl)c2)cc1	5.4	-3.6	-20.4	32.1*	2.9	-10.8
O=C(NC1CCCCC1)C(c1ccccn1)N(C(=O)c1csnn1)c1ccccc1F (stereo not given)	-1.2	2.5	-8.4	-4.8	-0.6	0.5
O=C(O)Cn1cc(/C=c2/sc3nc4ccccc4n3c2=O)c2ccccc21	9.2	-0.7	-24.9	31.5*	-3.4	3.5
CC(C)(C)OC(=O)NCCCCC1=CC2=CC(=O)C(C)(OC(=O)c3cnc4ccccc4n3)C(=O)C2=CO1 (stereo not given)	11.5	16.7*	1.5	18.2	19.8	-0.5
Cc1ccc(S(=O)(=O)N(C)CC(=O)O/N=C(\N)c2ccccn2)cc1	0.6	2.9	3.1	4.9	6.5	1.8
CCOC(=O)c1c2c(n(C)c1COC)C(=O)C(=O)c1ccc(Br)cc1-2	28.6*	-3.6	5.3	-4.5	-2.5	6.3
O=C1CN(C(=O)c2cc([N+](=O)[O-])ccc2Cl)C(c2ccccc2)c2cc(F)ccc2N1 (stereo not given)	-4.4	3.4	14.4	26.1	8.1	4.4
SMILES	Fam108B counter	LYPLA1 inh	proCasp7 act	PME-1 primary	LYPLA2 inh	proCasp3 act
CCn1cc(C(=O)NCCCN2CC(C)CC(C)C2)c(=O)c2cc(S(=O)(=O)N(C)C3CCCCC3)ccc21 (stereo not given)	-9.5	-4.5	2.1	33.3*	1.1	-0.4
COc1ccc(-c2cc(-c3c(O)c(OC)c4occc4c3OC)[nH]n2)cc1	11.4	-5.3	-8.5	32.6*	10.6	-3.6
Cc1ccc(NC(=O)c2sc3nc(N4CCOCC4)c4c(c3c2N)CC(C)(C)OC4)cc1	1.0	-0.7	-27.6	4.0	2.5	-16.5
Cc1ccc2[nH]c3c(N4CCc5ccccc5C4)ncnc3c2c1	14.3	-11.7	-0.5	30.2*	-11.1	-0.1
CC(=O)NCCCc1nc2ccccc2n1Cc1cc(C)ccc1C	0.9	1.5	-0.8	4.4	6.3	-5.5
O=C(/C=C/c1cc[n+](CC(=O)c2ccc3cccc4c3c2CC4)cc1)c1ccc2cccc3c2c1CC3	7.2	77.7*	-14.9	-1.0	83.3*	-10.1
CCCCNS(=O)(=O)c1cc2c3c(c1)CCN3C(=O)CC2	-4.8	-1.6	-4.7	-12.9	2.0	5.6
c1ccc(Cn2ncc3ccccc32)cc1	-0.5	0.7	-5.4	1.4	2.7	-6.9
Clc1ccc(-c2nnc(C3CC3)o2)cc1	1.2	4.7	7.9	2.0	9.5	2.7
COc1ccccc1C(=O)NC(=S)Nc1cccc2cc(O)ccc12	5.3	-5.9	-1.4	30.9*	-6.0	5.0
NS(=O)(=O)c1ccc(NC(=O)COc2ccc(S(=O)(=O)N3CCCC3)cc2)cc1	-1.0	-0.9	9.4	2.6	2.1	4.8
CC(=O)Nc1ccc(Nc2nc(C)c([N+](=O)[O-])c(Nc3ccccc3)n2)cc1	12.4	-0.2	5.5	30.0*	10.6	-1.7
COc1ccc(N2CCN(S(=O)(=O)c3c(C)[nH]c(C)c3C(=O)N3CCCC3)CC2)cc1	2.6	5.6	-1.1	-3.2	-0.8	1.9
CCc1cccc2c(C(=O)COC(=O)c3ccc([N+](=O)[O-])s3)c[nH]c12	13.2	-3.8	1.5	28.6*	0.8	4.4

Screens: PubChem BioAssay, The Scripps Research Institute Molecular Screening Center
